Assay: phase I dose-escalation: safety and tolerability
Format: in vivo, patients
Procedure, shortened: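 Patients receiving ≥1 oral dose (25–300 mg/day) formed the safety set. Dosing was a single dose on day 1, then 21-day continuous daily dosing after 7 days. AEs graded by CTCAE v4.03. DLT window ran from day 1 of cycle 0 to day 21 of cycle 1 (28 days). ECGs were taken before and 1, 2, 4, 6, 10 and 24 h after the first dose.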

C=CC(=O)Nc1cc(Nc2ncc(Cl)c(Nc3ccccc3C(=O)C(=O)N(C)C)n2)c(OC)cc1N1CCN(C)CC1 [BPI-15086]
TRAE, Grade 3 and 4: Hyperglycemia (25 mg/day (n = 1)): 0 n (%)
TRAE, Grade 3 and 4: any (25 mg/day (n = 1)): 0 n (%)
TRAE, all grades: Anemia (25 mg/day (n = 1)): 0 n (%)
TRAE, all grades: Decreased appetite (25 mg/day (n = 1)): 1 (100.0) n (%)
TRAE, all grades: Decreased total protein (25 mg/day (n = 1)): 0 n (%)
TRAE, all grades: Diarrhea (25 mg/day (n = 1)): 0 n (%)
TRAE, all grades: Elevated ALT (25 mg/day (n = 1)): 0 n (%)
TRAE, all grades: Elevated blood glucose (25 mg/day (n = 1)): 0 n (%)
TRAE, all grades: Elevated blood triglycerides (25 mg/day (n = 1)): 0 n (%)
TRAE, all grades: Elevated blood uric acid (25 mg/day (n = 1)): 0 n (%)
TRAE, all grades: Elevated conjugated bilirubin (25 mg/day (n = 1)): 0 n (%)
TRAE, all grades: Elevated serum creatinine (25 mg/day (n = 1)): 0 n (%)
TRAE, all grades: Elevated γ-glutamyltransferase (25 mg/day (n = 1)): 0 n (%)
TRAE, all grades: Hyperglycemia (25 mg/day (n = 1)): 0 n (%)
TRAE, all grades: Hypoalbuminemia (25 mg/day (n = 1)): 0 n (%)
TRAE, all grades: Nausea (25 mg/day (n = 1)): 0 n (%)
TRAE, all grades: Proteinuria (25 mg/day (n = 1)): 0 n (%)
TRAE, all grades: Vomiting (25 mg/day (n = 1)): 0 n (%)
TRAE, all grades: any (25 mg/day (n = 1)): 1 (100.0) n (%)
TRAE, Grade 3 and 4: Hyperglycemia (50 mg/day (n = 3)): 0 n (%)
TRAE, Grade 3 and 4: any (50 mg/day (n = 3)): 0 n (%)
TRAE, all grades: Anemia (50 mg/day (n = 3)): 0 n (%)
TRAE, all grades: Decreased appetite (50 mg/day (n = 3)): 0 n (%)
TRAE, all grades: Decreased total protein (50 mg/day (n = 3)): 0 n (%)
TRAE, all grades: Diarrhea (50 mg/day (n = 3)): 0 n (%)
TRAE, all grades: Elevated ALT (50 mg/day (n = 3)): 0 n (%)
TRAE, all grades: Elevated blood glucose (50 mg/day (n = 3)): 1 (33.3) n (%)
TRAE, all grades: Elevated blood triglycerides (50 mg/day (n = 3)): 0 n (%)
TRAE, all grades: Elevated blood uric acid (50 mg/day (n = 3)): 0 n (%)
TRAE, all grades: Elevated conjugated bilirubin (50 mg/day (n = 3)): 0 n (%)
TRAE, all grades: Elevated serum creatinine (50 mg/day (n = 3)): 1 (33.3) n (%)
TRAE, all grades: Elevated γ-glutamyltransferase (50 mg/day (n = 3)): 0 n (%)
TRAE, all grades: Hyperglycemia (50 mg/day (n = 3)): 0 n (%)
TRAE, all grades: Hypoalbuminemia (50 mg/day (n = 3)): 0 n (%)
TRAE, all grades: Nausea (50 mg/day (n = 3)): 1 (33.3) n (%)
TRAE, all grades: Proteinuria (50 mg/day (n = 3)): 0 n (%)
TRAE, all grades: Vomiting (50 mg/day (n = 3)): 0 n (%)
TRAE, all grades: any (50 mg/day (n = 3)): 2 (66.7) n (%)
TRAE, Grade 3 and 4: Hyperglycemia (100 mg/day (n = 3)): 0 n (%)
TRAE, Grade 3 and 4: any (100 mg/day (n = 3)): 0 n (%)
TRAE, all grades: Anemia (100 mg/day (n = 3)): 0 n (%)
TRAE, all grades: Decreased appetite (100 mg/day (n = 3)): 0 n (%)
TRAE, all grades: Decreased total protein (100 mg/day (n = 3)): 1 (33.3) n (%)
TRAE, all grades: Diarrhea (100 mg/day (n = 3)): 0 n (%)
TRAE, all grades: Elevated ALT (100 mg/day (n = 3)): 0 n (%)
TRAE, all grades: Elevated blood glucose (100 mg/day (n = 3)): 0 n (%)
TRAE, all grades: Elevated blood triglycerides (100 mg/day (n = 3)): 0 n (%)
TRAE, all grades: Elevated blood uric acid (100 mg/day (n = 3)): 1 (33.3) n (%)
TRAE, all grades: Elevated conjugated bilirubin (100 mg/day (n = 3)): 0 n (%)
TRAE, all grades: Elevated serum creatinine (100 mg/day (n = 3)): 1 (33.3) n (%)
TRAE, all grades: Elevated γ-glutamyltransferase (100 mg/day (n = 3)): 0 n (%)
TRAE, all grades: Hyperglycemia (100 mg/day (n = 3)): 0 n (%)
TRAE, all grades: Hypoalbuminemia (100 mg/day (n = 3)): 0 n (%)
TRAE, all grades: Nausea (100 mg/day (n = 3)): 1 (33.3) n (%)
TRAE, all grades: Proteinuria (100 mg/day (n = 3)): 0 n (%)
TRAE, all grades: Vomiting (100 mg/day (n = 3)): 1 (33.3) n (%)
TRAE, all grades: any (100 mg/day (n = 3)): 3 (100.0) n (%)
TRAE, Grade 3 and 4: Hyperglycemia (200 mg/day (n = 7)): 0 n (%)
TRAE, Grade 3 and 4: any (200 mg/day (n = 7)): 0 n (%)
TRAE, all grades: Anemia (200 mg/day (n = 7)): 3 (42.9) n (%)
TRAE, all grades: Decreased appetite (200 mg/day (n = 7)): 1 (14.3) n (%)
TRAE, all grades: Decreased total protein (200 mg/day (n = 7)): 2 (28.6) n (%)
TRAE, all grades: Diarrhea (200 mg/day (n = 7)): 2 (28.6) n (%)
TRAE, all grades: Elevated ALT (200 mg/day (n = 7)): 1 (14.3) n (%)
TRAE, all grades: Elevated blood glucose (200 mg/day (n = 7)): 2 (28.6) n (%)
TRAE, all grades: Elevated blood triglycerides (200 mg/day (n = 7)): 2 (28.6) n (%)
TRAE, all grades: Elevated blood uric acid (200 mg/day (n = 7)): 3 (42.9) n (%)
TRAE, all grades: Elevated conjugated bilirubin (200 mg/day (n = 7)): 2 (28.6) n (%)
TRAE, all grades: Elevated serum creatinine (200 mg/day (n = 7)): 2 (28.6) n (%)
TRAE, all grades: Elevated γ-glutamyltransferase (200 mg/day (n = 7)): 2 (28.6) n (%)
TRAE, all grades: Hyperglycemia (200 mg/day (n = 7)): 0 n (%)
TRAE, all grades: Hypoalbuminemia (200 mg/day (n = 7)): 5 (71.4) n (%)
TRAE, all grades: Nausea (200 mg/day (n = 7)): 1 (14.3) n (%)
TRAE, all grades: Proteinuria (200 mg/day (n = 7)): 3 (42.9) n (%)
TRAE, all grades: Vomiting (200 mg/day (n = 7)): 1 (14.3) n (%)
TRAE, all grades: any (200 mg/day (n = 7)): 7 (100.0) n (%)
TRAE, Grade 3 and 4: Hyperglycemia (300 mg/day (n = 3)): 1 (33.3) n (%)
TRAE, Grade 3 and 4: any (300 mg/day (n = 3)): 1 (33.3) n (%)
TRAE, all grades: Anemia (300 mg/day (n = 3)): 0 n (%)
TRAE, all grades: Decreased appetite (300 mg/day (n = 3)): 3 (100.0) n (%)
TRAE, all grades: Decreased total protein (300 mg/day (n = 3)): 0 n (%)
TRAE, all grades: Diarrhea (300 mg/day (n = 3)): 1 (33.3) n (%)
TRAE, all grades: Elevated ALT (300 mg/day (n = 3)): 1 (33.3) n (%)
TRAE, all grades: Elevated blood glucose (300 mg/day (n = 3)): 0 n (%)
TRAE, all grades: Elevated blood triglycerides (300 mg/day (n = 3)): 0 n (%)
TRAE, all grades: Elevated blood uric acid (300 mg/day (n = 3)): 0 n (%)
TRAE, all grades: Elevated conjugated bilirubin (300 mg/day (n = 3)): 0 n (%)
TRAE, all grades: Elevated serum creatinine (300 mg/day (n = 3)): 0 n (%)
TRAE, all grades: Elevated γ-glutamyltransferase (300 mg/day (n = 3)): 0 n (%)
TRAE, all grades: Hyperglycemia (300 mg/day (n = 3)): 3 (100.0) n (%)
TRAE, all grades: Hypoalbuminemia (300 mg/day (n = 3)): 0 n (%)
TRAE, all grades: Nausea (300 mg/day (n = 3)): 3 (100.0) n (%)
TRAE, all grades: Proteinuria (300 mg/day (n = 3)): 0 n (%)
TRAE, all grades: Vomiting (300 mg/day (n = 3)): 2 (66.7) n (%)
TRAE, all grades: any (300 mg/day (n = 3)): 3 (100.0) n (%)
maximum tolerated dose (MTD) (25-300 mg/day): not reached
dose-limiting toxicities (DLTs) (28-day evaluation period, any dose level 25-300 mg/day): No DLTs were observed
treatment-related serious AE (hyperglycemia), patients (300-mg/day group): one
TRAE, Grade 3 and 4: Hyperglycemia (All (n = 17)): 1 (5.9) n (%)
TRAE, Grade 3 and 4: any (All (n = 17)): 1 (5.9) n (%)
TRAE, all grades: Anemia (All (n = 17)): 3 (17.6) n (%)
TRAE, all grades: Decreased appetite (All (n = 17)): 5 (29.4) n (%)
TRAE, all grades: Decreased total protein (All (n = 17)): 3 (17.6) n (%)
TRAE, all grades: Diarrhea (All (n = 17)): 3 (17.6) n (%)
TRAE, all grades: Elevated ALT (All (n = 17)): 2 (11.8) n (%)
TRAE, all grades: Elevated blood glucose (All (n = 17)): 3 (17.6) n (%)
TRAE, all grades: Elevated blood triglycerides (All (n = 17)): 2 (11.8) n (%)
TRAE, all grades: Elevated blood uric acid (All (n = 17)): 4 (23.5) n (%)
TRAE, all grades: Elevated conjugated bilirubin (All (n = 17)): 2 (11.8) n (%)
TRAE, all grades: Elevated serum creatinine (All (n = 17)): 4 (23.5) n (%)
TRAE, all grades: Elevated γ-glutamyltransferase (All (n = 17)): 2 (11.8) n (%)
TRAE, all grades: Hyperglycemia (All (n = 17)): 3 (17.6) n (%)
TRAE, all grades: Hypoalbuminemia (All (n = 17)): 5 (29.4) n (%)
TRAE, all grades: Nausea (All (n = 17)): 6 (35.3) n (%)
TRAE, all grades: Proteinuria (All (n = 17)): 3 (17.6) n (%)
TRAE, all grades: Vomiting (All (n = 17)): 4 (23.5) n (%)
TRAE, all grades: any (All (n = 17)): 16 (94.1) n (%)
AEs leading to drug discontinuation (all 17 patients): no adverse events (AEs) causing drug discontinuation were seen
TRAE: anemia, patients (all 17 patients): 17.6%
TRAE: decreased appetite, patients (all 17 patients): 29.4%
TRAE: decreased total protein, patients (all 17 patients): 17.6%
TRAE: diarrhea, patients (all 17 patients): 17.6%
TRAE: elevated alanine aminotransferase, patients (all 17 patients): 11.8%
TRAE: elevated blood glucose, patients (all 17 patients): 17.6%
TRAE: elevated blood triglycerides, patients (all 17 patients): 11.8%
TRAE: elevated blood uric acid, patients (all 17 patients): 23.5%
TRAE: elevated conjugated bilirubin, patients (all 17 patients): 11.8%
TRAE: elevated serum creatinine, patients (all 17 patients): 23.5%
TRAE: elevated γ-glutamyltransferase, patients (all 17 patients): 11.8%
TRAE: hyperglycemia, patients (all 17 patients): 17.6%
TRAE: hypoalbuminemia, patients (all 17 patients): 29.4%
TRAE: nausea, patients (all 17 patients): 35.3%
TRAE: proteinuria, patients (all 17 patients): 17.6%
TRAE: vomiting, patients (all 17 patients): 23.5%
patients with diarrhea (all 17 patients): 3/17
patients with rash/pruritis (all 17 patients): no patient
Serious AEs, patients (all 17 patients (two patients)): 11.8%

Source: paper PMC9271465 (ESMO Open, 2022)
